Consider twelve compounds from ChEMBL document CHEMBL3994610, “A Macrocyclic Agouti-Related Protein/[Nle4,DPhe7]α-Melanocyte Stimulating Hormone Chimeric Scaffold Produces Subnanomolar Melanocortin Receptor Ligands” (J Med Chem, 2017).

In experiment [1] the target is Melanocortin receptor 3 (Mus musculus) (UniProt P33033). The experiment in a line: Agonist activity at mouse MC3R expressed in HEK293 cells assessed as increase in forskolin-induced cAMP accumulation at 100 uM preincubated for 2 hrs followed by biotinylated cAMP addition and subsequent incubation for 2 hrs by AlphaScreen assay relative to NDP-MSH. The class given is functional, cell-based. In outline:
(§1)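 HEK293 cells stably expressing mouse MC1R, MC3R, MC4R or MC5R, at 70-90% confluence, were detached with Versene at 37 °C and plated at 10,000 cells/well. Stimulation buffer was HBSS with 5 mM HEPES, 0.5 mM IBMX and 0.1% BSA, pH 7.4, plus anti-cAMP acceptor beads. Peptide from 10^-2 M DMSO stock was added and incubated 2 hr in the dark at room temperature. Forskolin at 10^-4 M was the reference stimulus.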

For experiment [2], the species on record is Mus musculus. The experiment in a line: Selectivity ratio of EC50 for mouse MC3R to EC50 for mouse MC5R.
Experiment [3] is filed under the species Mus musculus. The experiment in a line: Selectivity ratio of EC50 for mouse MC4R to EC50 for mouse MC3R.
For experiment [4], the species on record is Mus musculus. The experiment in a line: Selectivity ratio of EC50 for mouse MC3R to EC50 for mouse MC4R.
Experiment [5] concerns the target Melanocortin receptor 4 (Mus musculus) (UniProt P56450). The experiment can be described thus: Agonist activity at mouse MC4R expressed in HEK293 cells assessed as increase in forskolin-induced cAMP accumulation at 100 uM preincubated for 2 hrs followed by biotinylated cAMP addition and subsequent incubation for 2 hrs by AlphaScreen assay relative to NDP-MSH. The class given is functional, cell-based. In short, it runs like this:
as §1
A general note: Changes in cAMP serve as a functional read-out for many G protein-coupled receptors.

The next experiment has as its target Melanocortin receptor 3 (Mus musculus, UniProt P33033). The experiment can be described thus: Agonist activity at mouse MC3R expressed in HEK293 cells assessed as increase in forskolin-induced cAMP accumulation preincubated for 2 hrs followed by biotinylated cAMP addition and subsequent incubation for 2 hrs by AlphaScreen assay. It counts as functional, cell-based. In outline: as §1

Experiment [6] is filed under the species Mus musculus. The experiment can be described thus: Selectivity ratio of EC50 for mouse MC3R to EC50 for mouse MC1R.
The target of experiment [7] is Melanocortin receptor 3 (Homo sapiens) (UniProt P41968). The experiment can be described thus: Agonist activity at human MC3R expressed in CHO cells assessed as increase in IBMX-induced cAMP accumulation at 10 uM after 45 mins by [125I]cAMP flash plate assay relative to MT-2.
Chain of Melanocortin receptor 3 (Homo sapiens) (P41968 whole entry, looked up): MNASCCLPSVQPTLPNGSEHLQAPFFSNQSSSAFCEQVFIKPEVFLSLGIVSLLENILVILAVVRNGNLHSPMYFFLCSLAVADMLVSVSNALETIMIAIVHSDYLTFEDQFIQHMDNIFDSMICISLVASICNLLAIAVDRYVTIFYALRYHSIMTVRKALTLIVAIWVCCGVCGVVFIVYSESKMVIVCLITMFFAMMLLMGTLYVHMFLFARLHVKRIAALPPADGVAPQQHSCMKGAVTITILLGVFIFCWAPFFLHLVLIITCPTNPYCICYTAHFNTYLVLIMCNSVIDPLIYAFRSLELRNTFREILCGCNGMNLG
Experiment [8] concerns the target Melanocyte-stimulating hormone receptor (Mus musculus) (UniProt Q01727). The experiment in a line: Agonist activity at mouse MC1R expressed in HEK293 cells assessed as increase in forskolin-induced cAMP accumulation at 100 uM preincubated for 2 hrs followed by biotinylated cAMP addition and subsequent incubation for 2 hrs by AlphaScreen assay relative to NDP-MSH. It counts as functional, cell-based. In short, it runs like this:
as §1

The target of experiment [9] is Melanocortin receptor 5 (Mus musculus) (UniProt P41149). The experiment in a line: Agonist activity at mouse MC5R expressed in HEK293 cells assessed as increase in forskolin-induced cAMP accumulation at 100 uM preincubated for 2 hrs followed by biotinylated cAMP addition and subsequent incubation for 2 hrs by AlphaScreen assay relative to NDP-MSH. The class given is functional, cell-based. In outline:
as §1

The species entered for experiment [10] is Mus musculus. The experiment can be described thus: Selectivity ratio of EC50 for mouse MC5R to EC50 for mouse MC1R.
A further experiment addresses Melanocortin receptor 5 (Mus musculus, UniProt P41149). The experiment can be described thus: Agonist activity at mouse MC5R expressed in HEK293 cells assessed as increase in forskolin-induced cAMP accumulation preincubated for 2 hrs followed by biotinylated cAMP addition and subsequent incubation for 2 hrs by AlphaScreen assay. The class given is functional, cell-based. In outline:
as §1

Experiment [11] is filed under the species Mus musculus. The experiment can be described thus: Selectivity ratio of EC50 for mouse MC4R to EC50 for mouse MC1R.

Square brackets hold non-standard residues; d marks the D form. Peptide text beside a SMILES is read from it. Dap = NC[C@H](N)C(=O)O

Chain of Melanocortin receptor 4 (Mus musculus) (P56450 whole entry): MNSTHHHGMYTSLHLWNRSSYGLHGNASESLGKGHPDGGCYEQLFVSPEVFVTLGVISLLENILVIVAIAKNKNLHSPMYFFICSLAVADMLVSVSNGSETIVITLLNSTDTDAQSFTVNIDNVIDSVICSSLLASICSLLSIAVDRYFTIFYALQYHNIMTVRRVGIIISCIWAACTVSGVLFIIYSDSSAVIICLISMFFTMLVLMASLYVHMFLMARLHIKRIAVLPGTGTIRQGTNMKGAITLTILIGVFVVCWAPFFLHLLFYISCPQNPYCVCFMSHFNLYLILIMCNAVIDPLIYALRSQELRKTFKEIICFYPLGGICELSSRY
Chain of Melanocyte-stimulating hormone receptor (Mus musculus) (Q01727 whole entry, looked up): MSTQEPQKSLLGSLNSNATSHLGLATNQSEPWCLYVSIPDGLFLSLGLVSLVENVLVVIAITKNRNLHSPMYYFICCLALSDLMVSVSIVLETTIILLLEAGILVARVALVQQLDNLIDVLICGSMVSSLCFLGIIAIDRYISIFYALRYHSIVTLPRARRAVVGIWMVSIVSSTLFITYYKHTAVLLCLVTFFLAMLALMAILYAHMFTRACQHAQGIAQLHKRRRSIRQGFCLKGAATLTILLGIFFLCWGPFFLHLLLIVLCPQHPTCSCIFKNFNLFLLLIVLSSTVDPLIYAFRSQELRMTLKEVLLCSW
Chain of Melanocortin receptor 3 (P33033 whole entry): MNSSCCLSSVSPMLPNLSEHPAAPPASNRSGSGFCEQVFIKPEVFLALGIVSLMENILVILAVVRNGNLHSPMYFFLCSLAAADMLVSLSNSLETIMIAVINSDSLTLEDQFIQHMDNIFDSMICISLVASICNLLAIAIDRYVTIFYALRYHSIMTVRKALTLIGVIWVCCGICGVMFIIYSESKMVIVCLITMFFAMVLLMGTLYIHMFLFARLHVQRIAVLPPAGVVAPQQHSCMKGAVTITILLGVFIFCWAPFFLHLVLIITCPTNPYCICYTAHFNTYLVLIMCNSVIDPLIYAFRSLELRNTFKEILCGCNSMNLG
Chain of Melanocortin receptor 3 (Mus musculus) (P33033 whole entry): as above
Chain of Melanocortin receptor 5 (P41149 whole entry): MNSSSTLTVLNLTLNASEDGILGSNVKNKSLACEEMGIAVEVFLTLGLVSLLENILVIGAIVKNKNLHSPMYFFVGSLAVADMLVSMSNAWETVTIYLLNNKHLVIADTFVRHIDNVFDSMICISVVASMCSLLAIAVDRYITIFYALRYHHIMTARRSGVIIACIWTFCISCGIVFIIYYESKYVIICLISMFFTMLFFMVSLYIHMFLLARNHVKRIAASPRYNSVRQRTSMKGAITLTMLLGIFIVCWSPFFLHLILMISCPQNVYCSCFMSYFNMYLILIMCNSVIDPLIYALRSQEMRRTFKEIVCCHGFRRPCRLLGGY
Chain of Melanocortin receptor 5 (Mus musculus) (P41149 whole entry): as above

In the case of `C[C@@H]1NC(=O)[C@H](CN)NC(=O)[C@H](Cc2c[nH]c3ccccc23)NC(=O)[C@H](CCCNC(=N)N)NC(=O)[C@@H](Cc2ccccc2)NC(=O)[C@@H]2CCCN2C(=O)[C@H]2CCCN2C1=O` (cyclo(P[dF]RW[Dap]A[dP])), the Activity in experiment [1] worked out at 70%. In addition, the Ratio EC50 was greater than 1000 in the experiment listed under Mus musculus [2] and greater than 300 in the experiment filed under Mus musculus [3].
With `C[C@@H]1NC(=O)[C@H](CC(N)=O)NC(=O)[C@H](Cc2c[nH]c3ccccc23)NC(=O)[C@H](CCCNC(=N)N)NC(=O)[C@@H](Cc2ccccc2)NC(=O)[C@H](Cc2cnc[nH]2)NC(=O)[C@@H]2CCCN2C(=O)[C@H]2CCCN2C(=O)[C@H](Cc2ccccc2)NC1=O` (cyclo(H[dF]RWNAF[dP]P)), the Ratio EC50 in the experiment listed under Mus musculus [4] worked out at 23.
Take `C[C@@H]1NC(=O)[C@H](CN)NC(=O)[C@H](Cc2c[nH]c3ccccc23)NC(=O)[C@H](CCCNC(=N)N)NC(=O)[C@@H](Cc2ccccc2)NC(=O)[C@H](Cc2cnc[nH]2)NC(=O)[C@@H]2CCCN2C(=O)[C@H]2CCCN2C1=O` (cyclo(H[dF]RW[Dap]A[dP]P)): the Ratio EC50 in the experiment listed under Mus musculus [2] is greater than 100; in the experiment listed under Mus musculus [4], 25.
By EC50 is commonly meant the concentration that produces a half-maximal response. Turning to `N=C(N)NCCC[C@@H]1NC(=O)[C@@H](Cc2ccccc2)NC(=O)[C@@H]2CCCN2C(=O)[C@H]2CCCN2C(=O)[C@H](Cc2c[nH]c3ccccc23)NC1=O` (cyclo(P[dF]RW[dP])), the Activity in experiment [5] worked out at 50%. Also, the EC50 at Melanocortin receptor 3 is greater than 100 µM.
For the compound `N=C(N)NCCC[C@@H]1NC(=O)[C@@H](Cc2ccccc2)NC(=O)[C@H](Cc2cnc[nH]2)NC(=O)[C@@H]2CCCN2C(=O)[C@H]2CCCN2C(=O)[C@H](CN)NC(=O)[C@H](Cc2c[nH]c3ccccc23)NC1=O` (cyclo(H[dF]RW[Dap][dP]P)), the Ratio EC50 in the experiment listed under Mus musculus [6] and in the experiment listed under Mus musculus [2] was greater than 100 throughout. The Activity in [1] was 65%.
As for `C[C@@H]1NC(=O)[C@H](CC(N)=O)NC(=O)[C@H](Cc2c[nH]c3ccccc23)NC(=O)[C@H](CCCNC(=N)N)NC(=O)[C@@H](Cc2ccccc2)NC(=O)[C@@H]2CCCN2C(=O)[C@H]2CCCN2C(=O)[C@H](Cc2ccccc2)NC1=O` (cyclo(P[dF]RWNAF[dP])), the Ratio EC50 in the experiment filed under Mus musculus [6] is greater than 100; in the experiment filed under Mus musculus [2], greater than 1000; in the experiment filed under Mus musculus [3], greater than 300. Further, the Activity in [1] stood at 45%.
Taken in the same sequence, the figures for `C[C@@H]1NC(=O)[C@H](CC(N)=O)NC(=O)[C@H](Cc2c[nH]c3ccccc23)NC(=O)[C@H](CCCNC(=N)N)NC(=O)[C@@H](Cc2ccccc2)NC(=O)[C@@H]2CCCN2C(=O)[C@H]2CCCN2C1=O` (cyclo(P[dF]RWNA[dP])) were greater than 100, greater than 1000, greater than 100 and 55%.
`CCCC[C@H](NC(C)=O)C(=O)N[C@H]1CC(=O)NCCCC[C@@H](C(=O)N2CCC[C@H]2C(=O)N[C@H](C(N)=O)C(C)C)NC(=O)[C@H](Cc2c[nH]c3ccccc23)NC(=O)[C@H](CCCNC(=N)N)NC(=O)[C@@H](Cc2ccccc2)NC(=O)[C@@H]2CCCN2C1=O`: in [7], the Efficacy stood at 12%.
Take `C[C@@H]1NC(=O)[C@H](CN)NC(=O)[C@H](Cc2c[nH]c3ccccc23)NC(=O)[C@H](CCCNC(=N)N)NC(=O)[C@@H](Cc2ccccc2)NC(=O)[C@@H]2CCCN2C(=O)[C@H]2CCCN2C(=O)[C@H](Cc2ccccc2)NC1=O` (cyclo(P[dF]RW[Dap]AF[dP])): the Activity in [1] amounted to 70%; in experiment [8] it was 45%.
As to `N=C(N)NCCC[C@@H]1NC(=O)[C@@H](Cc2ccccc2)NC(=O)[C@H](Cc2cnc[nH]2)NC(=O)[C@@H]2CCCN2C(=O)[C@H]2CCCN2C(=O)[C@H](Cc2c[nH]c3ccccc23)NC1=O` (cyclo(H[dF]RW[dP]P)), the figures for the Activity in experiment [1] and in [5] were 60% and 65%, respectively.
Regarding `N=C(N)NCCC[C@@H]1NC(=O)[C@@H](Cc2ccccc2)NC(=O)[C@@H]2CCCN2C(=O)[C@H]2CCCN2C(=O)[C@H](CC(N)=O)NC(=O)[C@H](Cc2c[nH]c3ccccc23)NC1=O` (cyclo(P[dF]RWN[dP])), the Ratio EC50 in the experiment listed under Mus musculus [6] is greater than 2500. The Activity amounted to 85% in experiment [5], 25% in experiment [9] and 85% in [8]. Also, the concentration giving a half-maximal response (EC50) on Melanocortin receptor 3 was greater than 100 µM.
Take `N=C(N)NCCC[C@@H]1NC(=O)[C@@H](Cc2ccccc2)NC(=O)[C@@H]2CCCN2C(=O)[C@H]2CCCN2C(=O)[C@H](CN)NC(=O)[C@H](Cc2c[nH]c3ccccc23)NC1=O` (cyclo(P[dF]RW[Dap][dP])): the Ratio EC50 in the experiment filed under Mus musculus [6], in the experiment listed under Mus musculus [10] and in the experiment listed under Mus musculus [11] was greater than 500 in each case. Further, the EC50 on Melanocortin receptor 5 and at Melanocortin receptor 3 was greater than 100 µM in each case. The values for the Activity in experiment [5] and in experiment [8] were 35% and 75%, respectively.
